# Most compounds without a hit are left out; they make up all but 3.7% or so of the library.
# Kir21 inh – blocks the mouse Kir2.1 inward-rectifier potassium channel. P35561. HEK293-Kir2.1, FluxOR thallium flux fluorescence; hits give low values. B-score at 10 µM. actives 0.85% (n = 310,000). AID 1672;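 active means fluorescence ratio B-score at or below minus 3 SD of library scores, with starting-brightness B-score within 2 SD, cut at about -4.2 in these data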;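 further: channel flux triggered by added potassium and thallium sulfate stimulus; B-score of peak minus minimum fluorescence over baseline after thallium stimulus; more negative B-score means stronger Kir2.1 block with less thallium influx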
# Target sequence (P35561 whole entry, looked up): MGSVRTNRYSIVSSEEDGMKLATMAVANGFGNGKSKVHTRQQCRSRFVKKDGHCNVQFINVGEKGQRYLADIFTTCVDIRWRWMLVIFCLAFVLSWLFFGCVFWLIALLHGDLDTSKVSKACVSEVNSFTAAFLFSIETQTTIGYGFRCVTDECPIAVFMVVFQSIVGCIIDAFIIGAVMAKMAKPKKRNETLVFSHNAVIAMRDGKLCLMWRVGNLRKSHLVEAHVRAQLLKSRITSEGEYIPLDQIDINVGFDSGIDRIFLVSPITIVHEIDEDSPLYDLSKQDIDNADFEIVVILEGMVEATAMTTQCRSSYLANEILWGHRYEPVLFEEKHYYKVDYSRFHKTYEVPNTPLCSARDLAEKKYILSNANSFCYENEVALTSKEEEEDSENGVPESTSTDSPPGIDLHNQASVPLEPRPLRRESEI
# hERG protect – compounds protecting human hERG from proarrhythmic drug block. Q12809. CHO-hERG, FluxOR thallium flux, dofetilide IC70 present. activation (rescue from dofetilide block), less the hit threshold, % at 10 µM. actives 0.51% (n = 310,000). AID 1511;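 active means activation above the mean of controls blocked by dofetilide plus 5 SD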;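 further: thallium influx through hERG after potassium depolarization seen as dye fluorescence rise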
# KCNQ1 block – human KCNQ1 channel inhibition. AID 2642. P51787. actives 1.3% (n = 310,000). B-score at 10 µM. CHO-K1 KCNQ1, FluxOR thallium flux fluorescence; hits give high values;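 active means compounds whose thallium flux B-score, printed positive for inhibition, exceeds three library SD while starting fluorescence stays within three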;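 further: channel opened by potassium depolarization with thallium stimulus after 20 min compound exposure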
# KCNK9 block – inhibitors of human KCNK9 two-pore domain potassium channel | HEK293 KCNK9, FluxOR thallium flux fluorescence; hits give low values | actives 1.2% (n = 310,000) | Q9NPC2 | B-score at 10 µM;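 active means ratio B-score over 3 SD below the library mean, with starting fluorescence within 5 SD of its mean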;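 further: negative B-score means less thallium flux so channel inhibition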
# KCNK3 block – human KCNK3 channel inhibition, primary screen; B-score at 10 µM; O14649; CHO-KCNK3 thallium flux, FluxOR fluorescence; hits give low values; actives 0.84% (n = 340,000);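 active means B-score under library mean minus 4 SD, starting fluorescence ratio at most library mean plus 5 SD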;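 further: more negative B-score means stronger inhibition of thallium flux through KCNK3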
# KCNQ1 act – human KCNQ1 channel potentiation or activation | P51787 | CHO-K1 KCNQ1, thallium flux FluxOR fluorescence; hits give high values | B-score at 10 µM | actives 0.35% (n = 310,000) | AID 2648;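 active means fluorescence ratio B-score, a plate-corrected score, at least three library SD, with initial intensity B-score within 5 SD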
#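 Doses: Single concentration per compound, DMSO matched to controls | Test system: KCNQ1-transfected CHO-K1 cells | Timing: 90 min dye loading and 20 min compound exposure, both at room temperature | Measured by: Kinetic FluxOR thallium fluorescence, 10-s 1-Hz baseline, 110-s post-stimulus read | Medium: Assay buffer with matched DMSO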
# The depositor's hits bear a star; i = inactive; . = not tested or not shown; ! = not confirmed by another sample.
SMILES,Kir21 inh,hERG protect,KCNQ1 block,KCNK9 block,KCNK3 block,KCNQ1 act
Fc1ccc(-c2csc3ncnc(N4CCc5ccccc5C4)c23)cc1,0.37,-13,6*,-7.1*,i,i
CCOC(=O)C1C(=O)CC(C)(O)C(C(=O)OCC)C1/C=C/c1ccccc1 (configuration not stated),.,.,.,.,i,.
O=c1c2ccc(Cl)cc2nc(-c2ccc([N+](=O)[O-])cc2)n1O,1,6.7*,i,i,i,35*
COc1cccc(-n2c([S-])c(C(=O)Nc3ccc(C(F)(F)F)cc3)[n+]3ccccc23)c1,-1.4,-13,i,i,.,i
O=C(Oc1cccc(C(=S)N2CCCCC2)c1)c1ccccc1,-0.37,-25,i,i,i,i
CC(C)(C)c1ccc(C(=O)NC(=S)NNC(=O)COc2ccccc2)cc1,0.96,-5,i,i,i,30*
COc1ccc(CN2CCC(C(=O)Nc3ccc(Oc4cccnc4)cc3)CC2)cc1,-5.4*,-12,i,i,i,i
CC(=O)Nc1ccc(/C=N/N2C(=O)NC(C)(c3ccc(OC(F)F)cc3)C2=O)cc1 (configuration not stated),0.93,-10,i,i,i,34*
CC(=O)c1cc(F)ccc1OCC(=O)N1CCCc2ccccc21,-6.5*,-4,i,i,i,i
Cc1ccc2cc(CCNC(=O)c3ccc(Br)o3)c(=O)[nH]c2c1,1.1,-7,i,i,i,i
CCN(CC)CCn1c2c(c(SCC(=O)Nc3ccc4c(c3)OCCO4)nc1=O)CCCC2,-0.73,-13,i,i,i,i
COc1ccc(-c2csc3ncnc(N4CCN(Cc5ccccc5)CC4)c23)cc1,0.67,-20,i,i,i,i
CCOC(=O)Cc1c(C)nc2c(-c3ccc(Cl)cc3)c(C)nn2c1C,0.41,-6,i,i,i,i
CC(C)Oc1ccc(CNC(=O)Cn2c(=O)oc3ccccc32)cc1,0.59,1,i,i,i,i
COc1ccc(NC(=O)c2ccc(S(=O)(=O)N3CC(C)OC(C)C3)cc2)cc1 (configuration not stated),.,.,.,.,i,.
CCOc1ccccc1C(=O)NCC(=O)NCCCSc1ccccc1,-0.2,-5,i,i,i,i
Cc1ccccc1C1c2[nH]c3ccccc3c2C[C@H]2C(=O)N(c3ccccc3C(=O)NCCCN3CCOCC3)C(=O)N12 (some centres not stated),0.01,-10,i,i,i,i
COc1ccc([C@@H]2C[C@H](c3ccccc3)Oc3cc(OC)c(OC)c(OC)c32)cc1,0.24,-16,i,-6.8*,i,i
CC(C)c1cc(Br)ccc1OCCCN1C(=O)NC(C)(C)C1=O,-6.8*,-17,i,i,i,i
CCC1C(=O)CC(c2ccc([N+](=O)[O-])cc2)NC1c1ccc([N+](=O)[O-])cc1 (configuration not stated),0.14,-15,8*,i,i,i
CNC(=O)c1c(NC(=O)c2ccc(S(=O)(=O)N(C)c3ccccc3)cc2)sc2c1CCN(C(C)C)C2,-4.5,-18,i,-8.1*,.,i
Cc1ccccc1NC(=O)COc1ccccc1C,-0.26,1,i,i,i,i
CN(C)CCC(Oc1ccccc1OCc1ccccc1)c1ccccc1 (configuration not stated),-4.6*,-8,i,i,i,i
O=C1CCCC2=C1C(c1ccccc1)C1C(=O)c3ccccc3C1=N2 (configuration not stated),-0.12,-2,i,i,i,i
O=C(NCCCN1CCOCC1)c1cc2c([nH]c3ccccc32)c(-c2cccc(Br)c2)n1,-0.14,-30,8*,i,i,i
SMILES,Kir21 inh,hERG protect,KCNQ1 block,KCNK9 block,KCNK3 block,KCNQ1 act
CCOC(=O)C1CNc2cc(S(=O)(=O)CC)ccc2O1 (configuration not stated),-3.1,-6,i,i,i,i
CCOc1ccc(C2Oc3nc(SC)nnc3-c3ccccc3N2C(C)=O)cc1OC (configuration not stated),0.07,-8,i,i,i,i
CN(C)CCN(C(=O)c1cccc2ccccc12)c1nc2cc3c(cc2s1)OCO3,2.1,-21,6*,i,i,i
C/C(Cn1nc([N+](=O)[O-])cc1C)=N\NC(=O)COc1c(Cl)cc(Cl)cc1Cl,-2.7,-10,i,i,i,i
COc1ccc(NC(=O)Nc2cccc3c2O[C@@H](CN(C)S(=O)(=O)c2cn(C)cn2)[C@@H](C)CN([C@H](C)CO)C3=O)cc1,.,.,.,.,i,.
O=C(CN1CCCCC1)Nc1ccccc1Oc1ccccc1,-5.6*,-9,i,i,i,i
CC(=O)N1CCc2cc(S(=O)(=O)N3c4ccccc4CC3C)ccc21 (configuration not stated),1.1,5.4*,i,i,i,i
C=CCSc1nnc(CCc2ccccc2)n1N,.,.,.,.,i,.
COc1ccc(CCNC(=O)[C@H](CC(C)C)NC(=O)N2CCn3c2nc2ccccc23)cc1OC,-0.17,-13,i,i,i,i
O=C(CCc1ccc(O)cc1)c1c(O)cc(O)cc1O,0,-33,i,i,i,i
CC(NCc1ccc(-c2ccccc2)cc1)C(O)c1ccccc1 (configuration not stated),-14*,-17,i,i,i,i
C[C@H]1CN([C@@H](C)CO)C(=O)c2cccc(NC(=O)c3ccc(-c4nccs4)cc3)c2O[C@@H]1CN(C)C(=O)Nc1cccc2ccccc12,.,.,.,.,i,.
CCN1CCN(CCOc2ccccc2-c2ccccc2)CC1,-5.3*,-5,i,i,i,i
O=C(/C(=C/c1ccccc1)n1cncn1)c1ccc(Cl)cc1Cl,-13*,-11,i,i,i,i
CCCN(C(=O)Cc1coc2cc(OC)ccc12)C1CCS(=O)(=O)C1 (configuration not stated),.,.,.,.,i,.
COc1cccc([C@@H]2Oc3ccc(OC)cc3C(=O)[C@H]2OC(=O)NCc2ccc3c(c2)OCO3)c1,0.53,4.6*,i,i,.,i
CCN(Cc1ccc(NC(C)=O)cc1)CC1CCCN(CCc2cccc(OC)c2)C1 (configuration not stated),0.97,-6,i,i,i,i
COc1ccc(Cl)cc1CN1CCN(c2nc(C)cc(C)c2C#N)CC1,-2.6,-12,i,i,-9.6*,i
COc1ccc(S(=O)(=O)Nc2ccccc2SC)cc1C,-6.7*,-8,i,i,i,i
O=C(O)C1(c2ccccc2)CCN(S(=O)(=O)c2cccs2)CC1,1.9,5.2*,i,i,i,i
CCCCN1C[C@H](Cc2ccccc2)[C@@H](CC(=O)NCc2ccc(OC)cc2)C1=O,-1.8,-6,i,i,i,i

# High-throughput results deposited in PubChem by Johns Hopkins Ion Channel Center.
